This passage reports Ki and inhibition results from ChEMBL document CHEMBL2429829, “Inhibitors of the aminoglycoside 6'-N-acetyltransferase type Ib [AAC(6')-Ib] identified by in silico molecular docking” (Bioorg Med Chem Lett, 2013).

Activity calls are given as the source filed them. The rule behind the calls is not given here.

The nature of test [1]: Inhibition of aminoglycoside 6'-N-acetyltransferase Ib (unknown origin)-mediated acetylation expressed in Escherichia coli using 5 to 72 uM acetyl CoA and 25 uM kanamycin A as substrate preincubated for 10 mins followed by enzyme addition by spectrophotometric analysis. The procedure, abridged:
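Enzyme partially purified on DEAE from arabinose-induced E. coli, in 20 mM Tris pH 7.5 with 0.2 mM DTNB and 10% DMSO. Inhibitor at a range of concentrations, acetyl CoA 5–72 μM, kanamycin A 25 μM. 10 min room-temperature preincubation before enzyme. CoA-SH release read at 412 nm. Ki from initial velocities by nonlinear regression, in triplicate.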

Test [2] in a line: Inhibition of aminoglycoside 6'-N-acetyltransferase Ib (unknown origin)-mediated acetylation expressed in Escherichia coli using 3 to 18 uM kanamycin A and 100 uM acetyl CoA as substrate preincubated for 10 mins followed by enzyme addition by spectrophotometric analysis. The procedure, abridged: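 Enzyme partially purified on DEAE from arabinose-induced E. coli, in 20 mM Tris pH 7.5 with 0.2 mM DTNB and 10% DMSO. Inhibitor at a range of concentrations, kanamycin A 3–18 μM, acetyl CoA 100 μM. 10 min room-temperature preincubation before enzyme. CoA-SH release read at 412 nm. Ki from initial velocities by nonlinear regression, in triplicate.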

A short description of test [3]: Inhibition of aminoglycoside 6'-N-acetyltransferase Ib (unknown origin)-mediated acetylation expressed in Escherichia coli using kanamycin A and acetyl CoA as substrate at 100 uM preincubated for 10 mins followed by enzyme addition by spectrophotometric analysis relative to control. In short, it runs like this: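 Enzyme: thioredoxin-fused AAC(6′)-Ib, arabinose-induced in E. coli, partially purified by DEAE ion exchange. Reaction: 20 mM Tris pH 7.5, 0.2 mM DTNB, 50 μM acetyl CoA, 18 μM kanamycin A, compound at 100 μM in 10% DMSO. Mix held 10 min at room temperature before enzyme added. CoA–SH release read at 412 nm. Percent inhibition from initial velocities versus no-compound reactions; mean of three experiments.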

A short description of test [4]: Non-competitive inhibition of aminoglycoside 6'-N-acetyltransferase Ib (unknown origin) expressed in Escherichia coli using acetyl CoA as substrate by Lineweaver-Burk plot analysis in presence of kanamycin A. The procedure, abridged: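 Partially purified His-Patch thioredoxin-fused enzyme from E. coli (pBAD102, arabinose-induced), in 20 mM Tris pH 7.5 with 0.2 mM DTNB. Acetyl CoA varied 5–72 μM with kanamycin A fixed at 25 μM, at several inhibitor concentrations. Mix held 10 min at room temperature before enzyme. Initial rates followed at 412 nm, mode assigned from Lineweaver-Burk plots, in triplicate.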

Test [5] is described as follows: Competitive inhibition of aminoglycoside 6'-N-acetyltransferase Ib (unknown origin) expressed in Escherichia coli using kanamycin A as substrate by Lineweaver-Burk plot analysis in presence of acetyl CoA. The procedure, abridged:
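Partially purified His-Patch thioredoxin-fused enzyme from E. coli (pBAD102, arabinose-induced), in 20 mM Tris pH 7.5 with 0.2 mM DTNB. Kanamycin A varied 3–18 μM with acetyl CoA fixed at 100 μM, at several inhibitor concentrations. Mix held 10 min at room temperature before enzyme. Initial rates followed at 412 nm, mode assigned from Lineweaver-Burk plots, in triplicate.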

Test [6] can be described thus: Inhibition of aminoglycoside 6'-N-acetyltransferase Ib (unknown origin)-mediated acetylation expressed in Escherichia coli using kanamycin A and acetyl CoA as substrate at 100 uM preincubated for 10 mins followed by enzyme addition by spectrophotometric analysis in presence of Triton X-100. The procedure, abridged:
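Compound at 100 μM in 10% DMSO, with 20 mM Tris pH 7.5, 0.2 mM DTNB, 50 μM acetyl CoA, 18 μM kanamycin A and 0.01% Triton X-100. Preincubated 10 min at room temperature, then partially purified enzyme added. Absorbance at 412 nm gave initial velocities. Percent inhibition taken against compound-free reactions, mean of three experiments.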

Usually Ki stands for the dissociation constant of the complex between target and ligand, obtained from inhibition or displacement. What is called inhibition is the percentage by which the read-out fell short of the control. `O=C1NC(=O)N(c2ccc(O)cc2)C(=O)/C1=C/c1ccccc1OCc1ccc(C(=O)O)cc1`: the Ki was found to be 292 µM in test [1] and 129 µM in test [2]. Also, in test [3], the inhibition amounted to 30%.
The corresponding values for `O=C1NC(=O)N(c2ccc(Cl)cc2)C(=O)/C1=C\c1ccco1` are 74 µM, 33 µM and 60%.
The corresponding values for `O=C1NC(=O)N(c2ccccc2)C(=O)/C1=C\c1ccco1` are 16 µM, 15 µM and 65%.
In the case of `Cc1cccc(N2C(=O)/C(=C/c3ccc(OCc4cccc(C(=O)O)c4)cc3)C(=O)NC2=S)c1`, the Ki in test [1] was determined as 97 µM; in test [2], 84 µM. For the same molecule, the inhibition in test [3] amounted to 33%.
The corresponding values for `CCc1ccc(N2C(=O)NC(=O)/C(=C\c3ccccc3OCc3ccc(C(=O)O)cc3)C2=O)cc1` are 181 µM, 139 µM and 30%.
The corresponding values for `Cc1ccc(N2C(=O)NC(=O)/C(=C\c3ccccc3OCc3ccc(C(=O)O)cc3)C2=O)cc1` are 258 µM, 157 µM and 30%.
As to `Cc1cccc(N2C(=O)/C(=C/c3ccccc3OCc3ccc(C(=O)O)cc3)C(=O)NC2=S)c1`, the inhibitory constant (Ki) in test [4] amounted to 267 µM; in test [5] it was 141 µM. The molecule further had an inhibition in test [3] of 27%.
The corresponding values for `O=C(O)c1ccccc1-c1ccc(C=C2C(=O)N(c3ccccc3)C(=S)N(c3ccccc3)C2=O)o1` are 35 µM, 12 µM and 52%.
With `Cc1ccc(N2C(=O)NC(=O)/C(=C\c3ccccc3OCc3ccc(C(=O)O)cc3)C2=O)cc1C`, the Ki in test [1] turned out to be 297 µM; in test [2] it was 155 µM. The molecule further had an inhibition in test [3] of 27%.
In the case of `O=C1/C(=C/c2ccco2)C(=O)N(c2ccc(Br)cc2)C(=S)N1c1ccccc1`, in test [6], the inhibition result was “inactive”.
